Results: ChEMBL document CHEMBL3124917, “Design, synthesis, and biological evaluation of deuterated C-aryl glycoside as a potent and long-acting renal sodium-dependent glucose cotransporter 2 inhibitor for the treatment of type 2 diabetes” (J Med Chem, 2014)

System: Canis familiaris
Test: Antidiabetic activity in Beagle dog assessed as urinary glucose excretion at 0.03 mg/kg, po administered 1 hr prior to glucose challenge measured after 8 to 24 hrs relative to dapagliflozin
Type: functional, Canis lupus familiaris, Urine
Details: not given
In short: (§1)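 Overnight-fasted beagle dogs, n = 3 per group, given 0.03 mg/kg orally by gavage in 10% PEG400; vehicle controls received 10% PEG400. Oral glucose (2 g/kg, 5 mL/kg) given 1 h post-dose. Expressed as % of reference positive control; mean ± SD.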

Row | Structure (SMILES) | Activity [mg]
1 | [2H][C@@]1(c2ccc(Cl)c(Cc3ccc(OCC)cc3)c2)O[C@H](CO)[C@@H](O)[C@H](O)[C@H]1O | 8910
2 | [2H]C([2H])(c1ccc(OCC)cc1)c1cc([C@@H]2O[C@H](CO)[C@@H](O)[C@H](O)[C@H]2O)ccc1Cl | 6830

System: Canis familiaris
Test: Antidiabetic activity in Beagle dog assessed as urinary glucose excretion at 0.03 mg/kg, po administered 1 hr prior to glucose challenge measured after 1 to 8 hrs relative to dapagliflozin
Type: functional, Canis lupus familiaris, Urine
Details: not given
In short: as §1, with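 “post-dose. Urine collected in metabolic cages at 0–8 and 8–24 h, glucose read on a biochemistry analyzer.” for “post-dose.”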

Row | Structure (SMILES) | Activity [mg]
3 | [2H][C@@]1(c2ccc(Cl)c(Cc3ccc(OCC)cc3)c2)O[C@H](CO)[C@@H](O)[C@H](O)[C@H]1O | 3760
4 | [2H]C([2H])(c1ccc(OCC)cc1)c1cc([C@@H]2O[C@H](CO)[C@@H](O)[C@H](O)[C@H]2O)ccc1Cl | 3400

System: Rattus norvegicus
Test: Antidiabetic activity in Sprague-Dawley rat assessed as urinary glucose excretion at 1 mg/kg, po administered 1 hr prior to glucose challenge measured after 1 to 4 hrs relative to dapagliflozin
Type: functional, Urine
Details: not given
In short: (§2)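 Overnight-fasted Sprague-Dawley rats, n = 3 per group, dosed 1 mg/kg by oral gavage in 30% PEG400; controls received vehicle. Oral glucose (2 g/kg, 10 mL/kg) given 1 h post-dose. Urine collected in metabolic cages at 0–4 and 4–24 h, glucose measured on a biochemistry analyzer. Expressed as % of reference positive control; mean ± SD.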

Row | Structure (SMILES) | Activity [mg]
5 | [2H][C@@]1(c2ccc(Cl)c(Cc3ccc(OCC)cc3)c2)O[C@H](CO)[C@@H](O)[C@H](O)[C@H]1O | 193
6 | [2H]C([2H])(c1ccc(OCC)cc1)c1cc([C@@H]2O[C@H](CO)[C@@H](O)[C@H](O)[C@H]2O)ccc1Cl | 168

System: Rattus norvegicus
Test: Antidiabetic activity in Sprague-Dawley rat assessed as urinary glucose excretion at 1 mg/kg, po administered 1 hr prior to glucose challenge measured after 4 to 24 hrs relative to dapagliflozin
Type: functional, Urine
Details: not given
In short: as §2

Row | Structure (SMILES) | Activity [mg]
7 | [2H][C@@]1(c2ccc(Cl)c(Cc3ccc(OCC)cc3)c2)O[C@H](CO)[C@@H](O)[C@H](O)[C@H]1O | 2460
8 | [2H]C([2H])(c1ccc(OCC)cc1)c1cc([C@@H]2O[C@H](CO)[C@@H](O)[C@H](O)[C@H]2O)ccc1Cl | 2060

System: Rattus norvegicus
Test: Antidiabetic activity in Sprague-Dawley rat assessed as urinary glucose excretion at 1 mg/kg, po administered 1 hr prior to glucose challenge measured after 1 to 24 hrs relative to dapagliflozin
Type: functional, Urine
Details: not given
In short: as §2

Row | Structure (SMILES) | Activity [mg]
9 | [2H][C@@]1(c2ccc(Cl)c(Cc3ccc(OCC)cc3)c2)O[C@H](CO)[C@@H](O)[C@H](O)[C@H]1O | 2650
10 | [2H]C([2H])(c1ccc(OCC)cc1)c1cc([C@@H]2O[C@H](CO)[C@@H](O)[C@H](O)[C@H]2O)ccc1Cl | 2220

System: not listed separately
Test: AUC (0 to infinity) in Sprague-Dawley rat at 3 mg/kg, po by LC-MS/MS analysis
Type: ADME, organism-based
Design: time infinity, dose 3 mg/kg, route oral
Details: plasma
In short: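 Male Sprague-Dawley rats, n = 4 per group, overnight-fasted. Oral gavage of 3 or 1 mg/kg in 30% PEG400; i.v. arm at 1 mg/kg. Orbital plexus blood taken under ether at 0.083–24 h; plasma deproteinized and assayed by LC-MS/MS. Noncompartmental parameters derived; mean ± SD reported.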

Row | Structure (SMILES) | AUC(0-inf) [ng·h/mL]
11 | [2H]C([2H])(c1ccc(OCC)cc1)c1cc([C@@H]2O[C@H](CO)[C@@H](O)[C@H](O)[C@H]2O)ccc1Cl | 16100

System: Canis familiaris
Test: Antidiabetic activity in Beagle dog assessed as urinary glucose excretion at 0.03 mg/kg, po administered 1 hr prior to glucose challenge measured after 1 to 24 hrs relative to dapagliflozin
Type: functional, Canis lupus familiaris, Urine
Details: not given
In short: as §1, with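 “post-dose. Urine collected in metabolic cages at 0–8 and 8–24 h, glucose read on a biochemistry analyzer.” for “post-dose.”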

Row | Structure (SMILES) | Activity [mg]
12 | [2H][C@@]1(c2ccc(Cl)c(Cc3ccc(OCC)cc3)c2)O[C@H](CO)[C@@H](O)[C@H](O)[C@H]1O | 12700
13 | [2H]C([2H])(c1ccc(OCC)cc1)c1cc([C@@H]2O[C@H](CO)[C@@H](O)[C@H](O)[C@H]2O)ccc1Cl | 10200
